Data set [1] deals with Mus musculus. Put plainly: Anticonvulsant activity in CF1 mouse assessed as protection against maximal electroshock-induced seizures at 300 mg/kg, ip after 0.5 hrs. The class given is functional, organism-based. The arrangement: dose 300 mg/kg. The gist of the method:
(§1)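 Mice given compound i.p. at 30, 100 or 300 mg/kg and tested 0.5 or 4 h after dosing. Seizures were induced by maximal electroshock (MES) or subcutaneous metrazole (ScMet). Prevention of seizures counts as protection. Result is recorded as number of animals protected over number tested.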

Data set [2] has as its system Mus musculus. Put plainly: Anticonvulsant activity in CF1 mouse assessed as protection against maximal electroshock-induced seizures at 100 mg/kg, ip after 0.5 hrs. The class given is functional, organism-based. The arrangement: dose 100 mg/kg. The procedure, abridged: as §1
Data set [3] deals with Mus musculus. Description: Anticonvulsant activity in CF1 mouse assessed as protection against maximal electroshock-induced seizures at 30 mg/kg, ip after 0.5 hrs. The class given is functional, organism-based. The arrangement: dose 30 mg/kg. The gist of the method:
as §1

The species named for data set [4] is Rattus norvegicus. Put plainly: Displacement of [3H]CGP-12177 from beta1-adrenergic receptor in rat cerebral cortex at 50 uM after 60 mins by scintillation counting. The class given is tissue-based.
In data set [5] the target is T1, Adrenergic receptor alpha-1 (Rattus norvegicus, UniProt P15823+P23944+P43140).
T1 sequence (P15823 whole entry): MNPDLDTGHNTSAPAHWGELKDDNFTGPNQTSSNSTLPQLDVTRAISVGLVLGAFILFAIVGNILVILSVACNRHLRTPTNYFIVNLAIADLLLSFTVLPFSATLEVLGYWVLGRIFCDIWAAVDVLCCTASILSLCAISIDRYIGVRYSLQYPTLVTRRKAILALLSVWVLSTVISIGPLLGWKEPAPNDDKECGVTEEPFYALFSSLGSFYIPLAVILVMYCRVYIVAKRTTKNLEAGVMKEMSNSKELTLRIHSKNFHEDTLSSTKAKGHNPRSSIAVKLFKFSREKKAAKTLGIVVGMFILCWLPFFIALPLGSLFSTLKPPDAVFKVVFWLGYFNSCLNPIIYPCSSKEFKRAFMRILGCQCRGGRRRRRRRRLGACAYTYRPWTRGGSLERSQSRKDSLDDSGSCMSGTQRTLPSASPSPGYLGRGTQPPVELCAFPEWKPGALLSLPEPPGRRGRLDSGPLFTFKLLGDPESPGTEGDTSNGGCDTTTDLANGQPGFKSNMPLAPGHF
T1 sequence (P23944 whole entry): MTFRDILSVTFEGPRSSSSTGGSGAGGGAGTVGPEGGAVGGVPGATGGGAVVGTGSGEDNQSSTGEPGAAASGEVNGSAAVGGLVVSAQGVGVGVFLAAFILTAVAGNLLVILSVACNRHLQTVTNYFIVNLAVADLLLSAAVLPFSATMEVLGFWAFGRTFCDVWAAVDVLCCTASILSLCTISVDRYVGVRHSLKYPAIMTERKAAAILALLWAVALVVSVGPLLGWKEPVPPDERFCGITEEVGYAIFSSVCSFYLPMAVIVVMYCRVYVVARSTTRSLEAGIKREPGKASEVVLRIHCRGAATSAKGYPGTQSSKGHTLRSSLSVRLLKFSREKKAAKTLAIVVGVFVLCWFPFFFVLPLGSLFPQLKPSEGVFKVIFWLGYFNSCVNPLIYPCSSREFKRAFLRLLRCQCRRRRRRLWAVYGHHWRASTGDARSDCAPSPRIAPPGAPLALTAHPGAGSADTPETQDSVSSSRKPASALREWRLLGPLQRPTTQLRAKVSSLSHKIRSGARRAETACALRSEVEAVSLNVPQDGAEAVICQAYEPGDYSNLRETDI
T1 sequence (P43140 whole entry): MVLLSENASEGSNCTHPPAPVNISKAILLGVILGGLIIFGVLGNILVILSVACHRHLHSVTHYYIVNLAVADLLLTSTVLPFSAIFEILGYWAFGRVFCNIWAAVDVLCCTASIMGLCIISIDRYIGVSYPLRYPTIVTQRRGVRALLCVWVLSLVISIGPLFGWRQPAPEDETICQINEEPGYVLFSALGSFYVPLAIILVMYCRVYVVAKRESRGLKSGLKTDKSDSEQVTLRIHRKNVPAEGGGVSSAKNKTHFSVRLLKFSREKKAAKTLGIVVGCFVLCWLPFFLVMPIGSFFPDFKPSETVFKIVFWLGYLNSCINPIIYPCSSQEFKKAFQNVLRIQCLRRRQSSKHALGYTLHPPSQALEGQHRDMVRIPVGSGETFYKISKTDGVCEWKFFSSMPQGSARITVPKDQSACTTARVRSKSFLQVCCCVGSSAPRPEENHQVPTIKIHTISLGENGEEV
Description: Displacement of [3H]prazosin from alpha1-adrenergic receptor in rat cerebral cortex after 30 mins by scintillation counting. The class given is tissue-based. The gist of the method: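 Radioligand binding on rat brain tissue membranes, run in 96-well format. [3H]prazosin was used for α1 (n = 2) and [3H]CGP-12177 for β1 (n = 2). Ki was calculated by the Cheng–Prusoff equation.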

Data set [6] addresses 5-hydroxytryptamine receptor 7 (Homo sapiens, UniProt P34969). Put plainly: Displacement of [3H]5-CT from human 5HT7b receptor expressed in HEK293 cells after 1 hr. The class given is cell-based.
The target of data set [7] is 5-hydroxytryptamine receptor 6 (Homo sapiens, UniProt P50406). Description: Displacement of [3H]LSD from human 5HT6 receptor expressed in HEK293 cells after 1 hr. The class given is cell-based.
Sequence of 5-hydroxytryptamine receptor 6 (P50406 whole entry): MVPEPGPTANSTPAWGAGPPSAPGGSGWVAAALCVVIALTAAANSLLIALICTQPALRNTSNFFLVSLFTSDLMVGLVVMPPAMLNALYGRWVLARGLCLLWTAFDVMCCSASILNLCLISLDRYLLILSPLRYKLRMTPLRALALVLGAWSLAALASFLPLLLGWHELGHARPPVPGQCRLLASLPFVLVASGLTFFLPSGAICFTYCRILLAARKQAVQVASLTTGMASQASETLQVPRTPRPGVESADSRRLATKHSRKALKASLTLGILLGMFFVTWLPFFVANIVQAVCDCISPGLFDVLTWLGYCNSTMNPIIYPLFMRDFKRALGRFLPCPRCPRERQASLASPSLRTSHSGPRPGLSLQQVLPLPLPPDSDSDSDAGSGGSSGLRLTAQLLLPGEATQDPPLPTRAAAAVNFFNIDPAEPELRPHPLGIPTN
The target of data set [8] is T2, 5-hydroxytryptamine receptor 1A (Homo sapiens, UniProt P08908).
T2 sequence (P08908 whole entry): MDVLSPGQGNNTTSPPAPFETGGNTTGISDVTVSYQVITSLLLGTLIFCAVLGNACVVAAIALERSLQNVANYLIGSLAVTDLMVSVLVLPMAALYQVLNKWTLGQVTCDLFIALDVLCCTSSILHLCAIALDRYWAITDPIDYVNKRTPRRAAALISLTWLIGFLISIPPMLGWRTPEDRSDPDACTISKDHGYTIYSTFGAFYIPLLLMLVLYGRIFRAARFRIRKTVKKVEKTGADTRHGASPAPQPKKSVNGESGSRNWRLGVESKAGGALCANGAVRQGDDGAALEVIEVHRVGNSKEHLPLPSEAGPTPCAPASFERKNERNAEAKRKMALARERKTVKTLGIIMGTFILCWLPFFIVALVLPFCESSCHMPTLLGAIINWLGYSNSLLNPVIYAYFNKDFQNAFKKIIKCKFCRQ
Put plainly: Displacement of [3H]8-OH-DPAT from human 5HT1A receptor expressed in HEK293 cells after 1 hr. The class given is cell-based.

Data set [9] deals with Mus musculus. Put plainly: Neurotoxicity in CF1 mouse assessed as minimal motor impairment at 300 mg/kg, ip after 4 hrs by rotorod test. The class given is toxicity, organism-based. Particulars: in vivo. The arrangement: dose 300 mg/kg, route intraperitoneal. The procedure, abridged:
(§2)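 Rotarod neurotoxicity screen in mice dosed i.p. at 30, 100 or 300 mg/kg, read 0.5 or 4 h after dosing. The animal must stay on a rod rotating at 6 rpm without falling, measured 3 times within 1 min. A fall counts as minimal motor impairment. Result is recorded as impaired animals over animals used.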

Data set [10] has as its system Mus musculus. Put plainly: Neurotoxicity in CF1 mouse assessed as minimal motor impairment at 30 mg/kg, ip after 4 hrs by rotorod test. The class given is toxicity, organism-based. Particulars: in vivo. The arrangement: dose 30 mg/kg, route intraperitoneal. The gist of the method:
as §2

Data set [11] concerns Mus musculus. Put plainly: Neurotoxicity in CF1 mouse assessed as minimal motor impairment at 100 mg/kg, ip after 4 hrs by rotorod test. The class given is toxicity, organism-based. The conditions noted are these: in vivo. The arrangement: dose 100 mg/kg, route intraperitoneal. The procedure, abridged:
as §2

Data set [12] deals with Mus musculus. Put plainly: Neurotoxicity in CF1 mouse assessed as minimal motor impairment at 100 mg/kg, ip after 0.5 hrs by rotorod test. The class given is toxicity, organism-based. Also on record: dose 100 mg/kg, route intraperitoneal. Particulars: in vivo. The procedure, abridged:
as §2

For data set [13], the system named is Mus musculus. Put plainly: Neurotoxicity in CF1 mouse assessed as minimal motor impairment at 30 mg/kg, ip after 0.5 hrs by rotorod test. The class given is toxicity, organism-based. Particulars: in vivo. Also on record: dose 30 mg/kg, route intraperitoneal. The gist of the method:
as §2

The test system of data set [14] is Mus musculus. Description: Anticonvulsant activity in CF1 mouse assessed as protection against subcutaneous metrazole-induced seizures at 300 mg/kg, ip after 4 hrs. The class given is functional, organism-based. The arrangement: dose 300 mg/kg. The gist of the method: as §1
The subject of data set [15] is Mus musculus. Put plainly: Anticonvulsant activity in CF1 mouse assessed as protection against subcutaneous metrazole-induced seizures at 100 mg/kg, ip after 4 hrs. The class given is functional, organism-based. The arrangement: dose 100 mg/kg. The gist of the method:
as §1

Data set [16] relates to Mus musculus. Description: Anticonvulsant activity in CF1 mouse assessed as protection against subcutaneous metrazole-induced seizures at 30 mg/kg, ip after 4 hrs. The class given is functional, organism-based. Also on record: dose 30 mg/kg. The gist of the method:
as §1

Data set [17] concerns Mus musculus. Put plainly: Anticonvulsant activity in CF1 mouse assessed as protection against subcutaneous metrazole-induced seizures at 300 mg/kg, ip after 0.5 hrs. Also on record: dose 300 mg/kg. The class given is functional, organism-based. The procedure, abridged: as §1
Data set [18] relates to Mus musculus. Put plainly: Anticonvulsant activity in CF1 mouse assessed as protection against subcutaneous metrazole-induced seizures at 100 mg/kg, ip after 0.5 hrs. The class given is functional, organism-based. Also on record: dose 100 mg/kg. The gist of the method:
as §1

The subject of data set [19] is Mus musculus. Put plainly: Anticonvulsant activity in CF1 mouse assessed as protection against subcutaneous metrazole-induced seizures at 30 mg/kg, ip after 0.5 hrs. The class given is functional, organism-based. Also on record: dose 30 mg/kg. The gist of the method:
as §1

The subject of data set [20] is Mus musculus. Description: Anticonvulsant activity in CF1 mouse assessed as protection against maximal electroshock-induced seizures at 300 mg/kg, ip after 4 hrs. The class given is functional, organism-based. Also on record: dose 300 mg/kg. The procedure, abridged:
as §1

For data set [21], the system named is Mus musculus. Put plainly: Anticonvulsant activity in CF1 mouse assessed as protection against maximal electroshock-induced seizures at 100 mg/kg, ip after 4 hrs. The class given is functional, organism-based. The arrangement: dose 100 mg/kg. The procedure, abridged: as §1
The test system of data set [22] is Mus musculus. Description: Anticonvulsant activity in CF1 mouse assessed as protection against maximal electroshock-induced seizures at 30 mg/kg, ip after 4 hrs. The class given is functional, organism-based. Also on record: dose 30 mg/kg. The procedure, abridged: as §1
Data set [23] relates to Rattus norvegicus. Description: Anticonvulsant activity in Sprague-Dawley rat assessed as protection against maximal electroshock-induced seizures at 30 mg/kg, po after 0.25 hrs. The class given is functional, organism-based. The arrangement: dose 30 mg/kg. The procedure, abridged:
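Rats dosed orally at 30 mg/kg and tested in MES at several time points after dosing. Protection means seizures were prevented. Result is recorded as number of animals protected over number tested.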

The source made the active and inactive calls. The rule behind the calls is not given here.

The record followed here is ChEMBL document CHEMBL2401625, “Synthesis and evaluation of pharmacological properties of some new xanthone derivatives with piperazine moiety” (Bioorg Med Chem Lett, 2013).

Sequence of 5-hydroxytryptamine receptor 7 (P34969 whole entry): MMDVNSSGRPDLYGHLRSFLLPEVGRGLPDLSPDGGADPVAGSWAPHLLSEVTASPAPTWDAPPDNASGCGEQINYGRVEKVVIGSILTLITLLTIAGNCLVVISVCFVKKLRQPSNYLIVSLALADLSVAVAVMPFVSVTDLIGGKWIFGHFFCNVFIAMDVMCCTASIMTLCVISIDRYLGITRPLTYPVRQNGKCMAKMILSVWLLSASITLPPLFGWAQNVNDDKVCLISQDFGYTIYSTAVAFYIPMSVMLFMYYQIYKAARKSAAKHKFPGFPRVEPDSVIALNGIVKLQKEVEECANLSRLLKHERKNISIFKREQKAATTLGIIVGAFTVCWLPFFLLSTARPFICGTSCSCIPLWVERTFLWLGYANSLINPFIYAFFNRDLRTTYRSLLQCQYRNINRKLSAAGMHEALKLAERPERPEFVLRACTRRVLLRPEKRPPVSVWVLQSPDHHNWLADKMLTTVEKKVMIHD

For the molecule `COc1ccc2c(=O)c3cccc(CN4CCN(c5ccccc5OC)CC4)c3oc2c1.Cl`, the result with Mus musculus [1], in the data set on Mus musculus [2], in the data set with Mus musculus [3], with Mus musculus [14], in the data set on Mus musculus [15] and in the data set on Mus musculus [16] was inactive. For the same molecule, the outcome in the data set with Mus musculus [17], in the data set on Mus musculus [18], in the data set with Mus musculus [19], with Mus musculus [20], with Mus musculus [21] and in the data set with Mus musculus [22] was inactive. Besides, the inhibition result in the data set listed under Rattus norvegicus [4] is “inactive”. The inhibitory constant (Ki) in data set [5] came to 0.17 µM; in data set [6], 0.195 µM; in [7], 9.36 µM; in [8] it was 0.024 µM. Besides, the Activity entry in the data set with Mus musculus [9], with Mus musculus [10], in the data set with Mus musculus [11], with Mus musculus [12] and with Mus musculus [13] was “Non-toxic” each time.

With `COc1ccc2c(=O)c3cc(CN4CCN(c5ccccc5OC)CC4)ccc3oc2c1`, the outcome with Mus musculus [1], in the data set on Mus musculus [2], in the data set with Mus musculus [3], in the data set with Mus musculus [14], in the data set with Mus musculus [15] and in the data set with Mus musculus [16] was inactive. Moreover, the result in the data set with Mus musculus [17], in the data set with Mus musculus [18], in the data set with Mus musculus [19], with Mus musculus [20], in the data set with Mus musculus [21] and with Mus musculus [22] was inactive.

With `COc1ccc2c(=O)c3cc(CN4CCN(Cc5ccccc5)CC4)ccc3oc2c1`, the outcome with Mus musculus [1], in the data set on Mus musculus [2], in the data set on Mus musculus [3], in the data set on Rattus norvegicus [23], in the data set with Mus musculus [14] and in the data set on Mus musculus [15] was inactive. The result in the data set with Mus musculus [16], in the data set with Mus musculus [17], in the data set with Mus musculus [18], in the data set on Mus musculus [19] and with Mus musculus [22] was inactive. Also, the inhibition result in the data set filed under Rattus norvegicus [4] is “inactive”. For the same molecule, the outcome with Mus musculus [20] was Active.

With `CN1CCN(Cc2cccc3c(=O)c4ccc(Cl)cc4oc23)CC1.Cl.Cl.Cl`, the inhibition result in the data set listed under Rattus norvegicus [4] is “inactive”. For the same molecule, the Ki in [5] was 0.65 µM; in [6], 10.5 µM; in data set [7], 19.5 µM; in [8], 13.3 µM.
